What was measured:
Brain [1] = experiment: Antioxidant activity in Swiss mouse brain cerebral tissue assessed as inhibition of SNP-induced lipid peroxidation by measuring TBARS level at 10 uM incubated for 1 hr relative to control; type: functional, tissue-based; set-up: scale not given: the % may be the effect or the level left
How it was run: (§1)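 Whole brain of male adult Swiss mice homogenized in cold 50 mM Tris-HCl pH 7.4 (1/5 w/v) and spun 2400 g, 10 min, 4 °C; supernatant S1 used. Peroxidation induced with sodium nitroprusside in the presence of compound. Then SDS 8.1%, TBA 0.8% and acetic acid/HCl pH 3.4 added, heated 95 °C for 2 h; MDA measured as marker. Trolox 10 µM as positive control. n = 3; one-way ANOVA with Tukey versus induced.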

[2] = Antioxidant activity assessed as ferric ion reducing activity by measuring absorbance at 500 uM measured after 40 mins by FRAP assay (reference value: 0.11 +/- 0.02); type: functional
How it was run: (§2)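 Compounds at 10–500 µM mixed with FRAP reagent (FeCl3, triazine and sodium acetate buffer pH 3.2; 10:1:1). Incubated 40 min at 37 °C in the dark; absorbance reported. Vehicle and Trolox 10 µM as controls. Mean ± SEM, n = 3; one-way ANOVA with Tukey versus vehicle.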

Brain [3] = experiment: Antioxidant activity in Swiss mouse brain cerebral tissue assessed as inhibition of SNP-induced lipid peroxidation by measuring TBARS level at 50 uM incubated for 1 hr relative to control; type: functional, tissue-based; set-up: scale not given: the % may be the effect or the level left; how it was run: as §1
[4] = Ex vivo antioxidant activity in Swiss mouse assessed as inhibition of canola oil-induced lipid peroxidation in brain by measuring TBARS level at 10 mg/kg, ig measured after 30 mins (reference value: 91.91 +/- 9.38 /g); type: functional; settings: 0.5 h
[5] = Ex vivo antioxidant activity in Swiss mouse assessed as inhibition of canola oil-induced superoxide dismutase activity in brain by measuring SOD activity at 10 mg/kg, ig measured after 30 mins by spectrophotometric method (reference value: 25.44 +/- 4.12 U/min); type: functional; settings: 0.5 h
How it was run: (§3)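 Swiss mice dosed orally at 10 mg/kg (vehicle canola oil); brain S1 prepared 30 min later. SOD measured as inhibition of epinephrine autoxidation in Na2CO3 50 mM pH 10.3 at 480 nm, one unit = 50% inhibition at 26 °C. GPx measured as NADPH decay coupled to glutathione reductase with H2O2 and GSH. Mean ± SEM, 6 mice per group; Student's t-test.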

[6] = Antioxidant activity assessed as DPPH radical scavenging activity at 50 uM incubated for 30 mins under dark condition relative to control; type: functional
How it was run: (§4)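 Compounds at 10–500 µM mixed with ethanolic DPPH solution. Incubated 30 min at 30 °C in the dark, then absorbance read at 517 nm. Scavenging expressed as percent relative to vehicle; Trolox 10 µM as positive control. Mean ± SEM, n = 3; one-way ANOVA with Tukey.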

[7] = Antioxidant activity assessed as ferric ion reducing activity by measuring absorbance at 100 uM measured after 40 mins by FRAP assay (reference value: 0.11 +/- 0.02); type: functional; how it was run: as §2
[8] = Antioxidant activity assessed as ferric ion reducing activity by measuring absorbance at 10 uM measured after 40 mins by FRAP assay (reference value: 0.11 +/- 0.02); type: functional; how it was run: as §2
[9] = Toxicity in Swiss mouse assessed as change in plasma creatinine level at 10 mg/kg, ig measured after 30 mins (reference value: 1.77 +/- 0.05 mg/dl); type: organism-based; settings: in vivo, po, 0.5 h
How it was run: (§5)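 Swiss mice dosed intragastrically at 10 mg/kg (control canola oil 10 mL/kg). After 30 min, blood taken by heart puncture into heparin under light isoflurane anesthesia. Plasma obtained at 200 g for 10 min, hemolyzed samples discarded. ALT, AST, urea and creatinine measured with commercial kits. 5–6 mice per group; Student's t-test.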

[10] = Toxicity in Swiss mouse assessed as change in plasma ALT level at 10 mg/kg, ig measured after 30 mins (reference value: 110.90 +/- 12.4 IU/L); type: organism-based; settings: in vivo, po, 0.5 h; how it was run: as §5
[11] = Antioxidant activity assessed as ABTS radical scavenging activity at 100 uM relative to control; type: functional
How it was run: (§6)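 Compounds at 10–500 µM mixed with ABTS•+ solution; scavenging read as fall in absorbance at 734 nm, expressed as percent scavenging relative to vehicle. Trolox 10 µM as positive control. Mean ± SEM, n = 3; one-way ANOVA with Tukey.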

Brain [12] = experiment: Antioxidant activity in Swiss mouse brain cerebral tissue assessed as inhibition of sodium azide-induced reactive species production by measuring fluorescence unit at 50 uM by DCHF-DA dye based spectrofluorimetric method (reference value: 139 +/- 26.8 U); type: functional
[13] = Ex vivo antioxidant activity in Swiss mouse assessed as inhibition of canola oil-induced lipid peroxidation in kidney by measuring TBARS level at 10 mg/kg, ig measured after 30 mins (reference value: 438.20 +/- 27.59 /g); type: functional; settings: 0.5 h
[14] = Toxicity in Swiss mouse assessed as change in plasma urea level at 10 mg/kg, ig measured after 30 mins (reference value: 90.31 +/- 0.74 mg/dl); type: organism-based; settings: in vivo, po, 0.5 h; how it was run: as §5
[15] = Antioxidant activity assessed as ABTS radical scavenging activity at 10 uM relative to control; type: functional; how it was run: as §6
[16] = Ex vivo antioxidant activity in Swiss mouse assessed as inhibition of canola oil-induced lipid peroxidation in liver by measuring TBARS level at 10 mg/kg, ig measured after 30 mins (reference value: 271.5 +/- 43.88 /g); type: functional; settings: 0.5 h
[17] = Antioxidant activity assessed as ferric ion reducing activity by measuring absorbance at 50 uM measured after 40 mins by FRAP assay (reference value: 0.11 +/- 0.02); type: functional; how it was run: as §2
Brain [18] = experiment: Antioxidant activity in Swiss mouse brain cerebral tissue assessed as inhibition of SNP-induced lipid peroxidation by measuring TBARS level at 100 uM incubated for 1 hr relative to control; type: functional, tissue-based; set-up: scale not given: the % may be the effect or the level left; how it was run: as §1
Brain [19] = experiment: Antioxidant activity in Swiss mouse brain cerebral tissue assessed as inhibition of sodium azide-induced reactive species production by measuring fluorescence unit at 100 uM by DCHF-DA dye based spectrofluorimetric method (reference value: 139 +/- 26.8 U); type: functional
Brain [20] = experiment: Antioxidant activity in Swiss mouse brain cerebral tissue assessed as inhibition of sodium azide-induced reactive species production by measuring fluorescence unit at 10 uM by DCHF-DA dye based spectrofluorimetric method (reference value: 139 +/- 26.8 U); type: functional
[21] = Antioxidant activity assessed as DPPH radical scavenging activity at 100 uM incubated for 30 mins under dark condition relative to control; type: functional; how it was run: as §4
[22] = Toxicity in Swiss mouse assessed as change in plasma AST level at 10 mg/kg, ig measured after 30 mins (reference value: 148 +/- 8.08 […]); type: organism-based; settings: in vivo, po, 0.5 h; how it was run: as §5
Brain [23] = experiment: Antioxidant activity in Swiss mouse brain cerebral tissue assessed as inhibition of SNP-induced lipid peroxidation by measuring TBARS level at 500 uM incubated for 1 hr relative to control; type: functional, tissue-based; set-up: scale not given: the % may be the effect or the level left; how it was run: as §1
[24] = Antioxidant activity assessed as ABTS radical scavenging activity at 500 uM relative to control; type: functional; how it was run: as §6
[25] = Ex vivo antioxidant activity in Swiss mouse assessed as inhibition of canola oil-induced glutathione peroxidase activity in brain by measuring oxidation of NADPH at 10 mg/kg, ig measured after 30 mins by spectrophotometric method (reference value: 12.8 +/- 2.28 nmol/g); type: functional; settings: 0.5 h; how it was run: as §3
[26] = Antioxidant activity assessed as ABTS radical scavenging activity at 50 uM relative to control; type: functional; how it was run: as §6
[27] = Antioxidant activity assessed as DPPH radical scavenging activity at 500 uM incubated for 30 mins under dark condition relative to control; type: functional; how it was run: as §4
[28] = Antioxidant activity assessed as DPPH radical scavenging activity at 10 uM incubated for 30 mins under dark condition relative to control; type: functional; how it was run: as §4
[29] = Stability of compound exposed to blue LED light using DCM as solvent measured after 24 hrs; type: physicochemical
[30] = Stability of compound in TsOH measured after 24 hrs; type: physicochemical
[31] = Stability of compound in Na2CO3 measured after 24 hrs; type: physicochemical
[32] = Stability of compound exposed to blue LED light using DMSO as solvent measured after 24 hrs; type: physicochemical
[33] = Stability of compound exposed to blue LED light using EtOH as solvent measured after 24 hrs; type: physicochemical
Brain [34] = experiment: Antioxidant activity in Swiss mouse brain cerebral tissue assessed as inhibition of sodium azide-induced reactive species production by measuring fluorescence unit at 500 uM by DCHF-DA dye based spectrofluorimetric method (reference value: 139 +/- 26.8 U); type: functional
[35] = Drug metabolism in TsOH assessed as tetraethyl diphosphate formation measured after 2 hrs by 31P-[1H] NMR spectroscopy
[36] = Stability of compound exposed to blue LED light using DCM as solvent assessed as parent compound remaining measured after 2 hrs by 31P-[1H] NMR spectroscopy; type: physicochemical; settings: DCM solution exposed to blue LED light, read-out: Stabilty

| SMILES | Activity (Brain [1]) | Activity [2] | Activity [4] | Activity [5] | Activity [6] | Activity [7] | Activity [8] | Activity [9] | Activity [10] | Activity [13] | Activity [14] | Activity [15] | Activity [16] | Activity [17] | Activity (Brain [20]) | Activity [21] | Activity [22] | Activity [25] | Activity [26] | Activity [28] | also measured |
| --- | --- | --- | --- | --- | --- | --- | --- | --- | --- | --- | --- | --- | --- | --- | --- | --- | --- | --- | --- | --- | --- |
| CCCCOP(=O)(OCCCC)[Se]c1ccccc1 | 79.3% | 0.3 | 87.71 g⁻¹ | 23.85 U/min | 18.4% | 0.15 | 0.11 | 1.75 mg/dL | 140 IU/L | 371 g⁻¹ | 105 mg/dL | 1.92% | 249.4 g⁻¹ | 0.15 | 98.3 U | 12.2% | 159.3 IU/L | 5.5 nmol/g | 8.76% | 6.14% | Activity (Brain [3]): 83.8%; Activity [11]: 3.84%; Activity (Brain [12]): 76.1 U; Activity (Brain [18]): 90.4%; Activity (Brain [19]): 61.4 U; Activity (Brain [23]): 57%; Activity [24]: 2.34%; Activity [27]: 7.38% |
| CCOP(=O)(OCC)[Se]c1ccccc1 | – | – | – | – | – | – | – | – | – | – | – | – | – | – | – | – | – | – | – | – | Stabilty [29]: Stable; Stabilty [30]: Stable; Stabilty [31]: Stable; Stabilty [32]: Stable; Stabilty [33]: Stable |
| O=P(OCc1ccccc1)(OCc1ccccc1)[Se]c1ccccc1 | 59.5% | 1.02 | 83 g⁻¹ | 17.54 U/min | 3.94% | 0.4 | 0.16 | 1.52 mg/dL | 138.1 IU/L | 580.5 g⁻¹ | 98.59 mg/dL | 3.85% | 263.8 g⁻¹ | 0.23 | 61.7 U | 3.72% | 155.3 IU/L | 6.39 nmol/g | 3.06% | 2.19% | Activity [11]: 1.86%; Activity [24]: 12.4%; Activity [27]: 5.04% |
| COP(=O)(OC)[Se]c1ccccc1 | 84.7% | 0.16 | 87.34 g⁻¹ | 25.94 U/min | 7.83% | 0.12 | 0.11 | 1.78 mg/dL | 117.4 IU/L | 676.6 g⁻¹ | 80.3 mg/dL | 5.02% | 326 g⁻¹ | 0.12 | 71.5 U | 4.68% | 151.2 IU/L | 7.18 nmol/g | 10.3% | 5.53% | Activity (Brain [3]): 80.6%; Activity (Brain [18]): 85.9%; Activity (Brain [23]): 79.8%; Activity [27]: 21.9% |
| COP(=O)(OC)[Se]c1ccc(C)cc1 | 73% | 0.29 | 54.79 g⁻¹ | 7.37 U/min | 6.83% | 0.17 | 0.14 | 1.96 mg/dL | 119 IU/L | 455.4 g⁻¹ | 80.24 mg/dL | 11.5% | 199.9 g⁻¹ | 0.17 | 70.3 U | 9.87% | 147.4 IU/L | 7.48 nmol/g | 12.5% | 12.2% | Activity (Brain [34]): 62.7 U; Activity [11]: 29.9%; Activity (Brain [12]): 84.9 U; Activity (Brain [19]): 70.1 U; Activity [27]: 3.62% |
| CCOP(=O)(OCC)[Te]c1ccccc1 | – | – | – | – | – | – | – | – | – | – | – | – | – | – | – | – | – | – | – | – | Drug metabolism [35]: Metabolite detected; remaining at 2 h [36]: 20% |
| Cc1c(C)c2c(c(C)c1O)CCC(C)(C(=O)O)O2 (stereo not given) [TROLOX] | 29.8% | – | – | – | – | – | 0.39 | – | – | – | – | 94.3% | – | – | 99 U | – | – | – | – | 93.5% | – |
| COc1ccc([Se]P(=O)(OC)OC)cc1 | 87.6% | 0.26 | 64.64 g⁻¹ | 13.47 U/min | 6.95% | 0.19 | 0.16 | 2.36 mg/dL | 119.5 IU/L | 422.5 g⁻¹ | 74.39 mg/dL | 6.76% | 280.8 g⁻¹ | 0.16 | 94 U | 11.9% | 151 IU/L | 4.98 nmol/g | 8.6% | 3.72% | Activity (Brain [3]): 78.6%; Activity [11]: 6.91%; Activity (Brain [12]): 94.1 U; Activity (Brain [18]): 78.1%; Activity (Brain [19]): 67.2 U; Activity (Brain [23]): 58%; Activity [24]: 19.8%; Activity [27]: 19.1% |
